In ChEMBL document CHEMBL4373689, “Ferulic Acid Esters and Withanolides: In Search of Withania somnifera GABAA Receptor Modulators” (J Nat Prod, 2019):
The source made the active and inactive calls. The calls are words filed in the database; no cut-off is given here.

Each compound was assayed against T1, GABA-A receptor; anion channel (Rattus norvegicus) (UniProt O09028+P15431+P18506+P18508+P19969+P20236+P23574+P23576+P28471+P28473+P30191+P62813+P63079+P63138+Q91ZM7+Q9ES14) (assay: Modulation of GABAA receptor in electrically stimulated Sprague-Dawley rat dentate gyrus hippocampal granule neurons assessed as maximal potentiation of GABA induced IPSC amplitude at 100 uM at holding potential of -65 mV by whole-cell patch-clamp method relative to control). Details: not given.
Type: protein-complex assay

Row | Compound | Activity
1 | CCCCCCCCCCCCCCCCCCCCCOC(=O)/C=C/c1ccc(O)c(OC)c1 | 74%

The compounds below were run against T1, GABA-A receptor; anion channel (Rattus norvegicus) (assay: Modulation of GABAA receptor in electrically stimulated Sprague-Dawley rat dentate gyrus hippocampal granule neurons assessed as GABA induced IPSC amplitude at 10 uM at holding potential of -65 mV by whole-cell patch-clamp method). Details: not given.
Type: protein-complex assay
Method in brief: (§1)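 Rat dentate gyrus granule cells gave evoked IPSCs. Stimulus intensity was set at the start of each recording to give about 30% of maximal amplitude, and bicuculline (20 μM) suppression confirmed GABAAR mediation. IPSCs were recorded before and after perfusion of 10 μM compound, and results are given as percent change from baseline (means ± SEM, n = cells).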

Row | Compound | Activity
2 | CC1=C(CO)C(=O)O[C@@H]([C@@H](C)[C@H]2CC[C@H]3[C@@H]4C[C@H]5O[C@]56[C@@H](O)C=CC(=O)[C@]6(C)[C@H]4CC[C@]23C)C1 | inactive
3 | CC1=C(CO)C(=O)O[C@@H]([C@H](C)[C@H]2CC[C@H]3[C@@H]4C=CC5=CC=CC(=O)[C@]5(C)[C@H]4CC[C@]23C)C1 | inactive
4 | COc1cc(/C=C/C(=O)OCCCCCOC(=O)/C=C/c2ccc(O)c(OC)c2)ccc1O | inactive

Each compound was assayed against T1, GABA-A receptor; anion channel (Rattus norvegicus) (assay: Activation of GABAA receptor in Sprague-Dawley rat dentate gyrus hippocampal granule neurons assessed as holding current at 10 uM by whole-cell patch-clamp method). Details: not given.
Type: protein-complex assay
Method in brief: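 Rat dentate gyrus granule cells. Holding current was monitored with no electrical stimulation, before and after perfusion of 10 μM compound, to test for direct GABAAR activation.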

Row | Compound | Activity
5 | CC1=C(C)C(=O)O[C@@H]([C@](C)(O)[C@H]2CC[C@H]3[C@@H]4C=CC5=CC=CC(=O)[C@]5(C)[C@H]4CC[C@]23C)C1 | inactive
6 | CC1=C(CO)C(=O)O[C@@H]([C@@H](C)[C@H]2CC[C@H]3[C@@H]4C[C@H]5O[C@]56[C@@H](O)C=CC(=O)[C@]6(C)[C@H]4CC[C@]23C)C1 | inactive
7 | CCCCCCCCCCCCCCCCCCCCCOC(=O)/C=C/c1ccc(O)c(OC)c1 | inactive
8 | CC1=C(C)C(=O)O[C@@H]([C@@](C)(O)[C@H]2CC[C@H]3[C@@H]4[C@@H]5O[C@@H]5[C@@]5(O)CC=CC(=O)[C@]5(C)[C@H]4CC[C@]23C)C1 | inactive
9 | CC1=C(CO)C(=O)O[C@@H]([C@H](C)[C@H]2CC[C@H]3[C@@H]4C=CC5=CC=CC(=O)[C@]5(C)[C@H]4CC[C@]23C)C1 | inactive
10 | COc1cc(/C=C/C(=O)OCCCCCOC(=O)/C=C/c2ccc(O)c(OC)c2)ccc1O | inactive
11 | CC1=C(C)C(=O)O[C@@H]([C@H](C)[C@H]2CC[C@H]3[C@@H]4[C@@H]5O[C@@H]5[C@@]5(O)CC=CC(=O)[C@]5(C)[C@H]4CC[C@]23C)C1 | inactive
12 | CCCCCCCCCCCCCCCCCCCOC(=O)/C=C/c1ccc(O)c(OC)c1 | inactive
13 | CCCCCCCCCCCCCCCCCCOC(=O)/C=C/c1ccc(O)c(OC)c1 | inactive

The compounds below were run against GABA-A receptor; anion channel (assay: Modulation of GABAA receptor in electrically stimulated Sprague-Dawley rat dentate gyrus hippocampal granule neurons assessed as potentiation of GABA induced IPSC amplitude at holding potential of -65 mV by whole-cell patch-clamp method). Details: not given.
Type: protein-complex assay

Row | Compound | EC50
14 | CCCCCCCCCCCCCCCCCCCCCOC(=O)/C=C/c1ccc(O)c(OC)c1 | 7.9 µM

What follows are compounds tested against T1, GABA-A receptor; anion channel (Rattus norvegicus). Details: Sprague-Dawley, 20 uM.

Row | Compound | inhibition
15 | CN1CCc2cc3c(cc2[C@H]1[C@@H]1OC(=O)c2c1ccc1c2OCO1)OCO3 | Active

The compounds below were run against T1, GABA-A receptor; anion channel (Rattus norvegicus) (assay: Modulation of GABAA receptor in electrically stimulated Sprague-Dawley rat dentate gyrus hippocampal granule neurons assessed as decrease in GABA induced IPSC amplitude at 10 uM at holding potential of -65 mV by whole-cell patch-clamp method relative to control). Details: not given.
Type: protein-complex assay
Method in brief: as §1

Row | Compound | inhibition
16 | CC1=C(C)C(=O)O[C@@H]([C@](C)(O)[C@H]2CC[C@H]3[C@@H]4C=CC5=CC=CC(=O)[C@]5(C)[C@H]4CC[C@]23C)C1 | 28.6%
17 | CC1=C(C)C(=O)O[C@@H]([C@@](C)(O)[C@H]2CC[C@H]3[C@@H]4[C@@H]5O[C@@H]5[C@@]5(O)CC=CC(=O)[C@]5(C)[C@H]4CC[C@]23C)C1 | 20.8%
18 | CCCCCCCCCCCCCCCCCCCOC(=O)/C=C/c1ccc(O)c(OC)c1 | 36.5%
19 | CCCCCCCCCCCCCCCCCCOC(=O)/C=C/c1ccc(O)c(OC)c1 | 35.8%

What follows are compounds tested against T1, GABA-A receptor; anion channel (Rattus norvegicus) (assay: Modulation of GABAA receptor in electrically stimulated Sprague-Dawley rat dentate gyrus hippocampal granule neurons assessed as increase in GABA induced IPSC amplitude at 10 uM at holding potential of -65 mV by whole-cell patch-clamp method relative to control). Details: not given.
Type: protein-complex assay
Method in brief: as §1

Row | Compound | Activity
20 | CCCCCCCCCCCCCCCCCCCCCOC(=O)/C=C/c1ccc(O)c(OC)c1 | 48.2%
21 | CC1=C(C)C(=O)O[C@@H]([C@H](C)[C@H]2CC[C@H]3[C@@H]4[C@@H]5O[C@@H]5[C@@]5(O)CC=CC(=O)[C@]5(C)[C@H]4CC[C@]23C)C1 | 29.4%
